Reference: PMC3136873 (Archives of biochemistry and biophysics, 2011)

Experiments:
[1] = target: T1, ALAS/ALAS (single chain dimeric ALAS) (Mus musculus, UniProt P08680); assay: dissociation constant for ALA binding
T1 sequence (P08680 50-587): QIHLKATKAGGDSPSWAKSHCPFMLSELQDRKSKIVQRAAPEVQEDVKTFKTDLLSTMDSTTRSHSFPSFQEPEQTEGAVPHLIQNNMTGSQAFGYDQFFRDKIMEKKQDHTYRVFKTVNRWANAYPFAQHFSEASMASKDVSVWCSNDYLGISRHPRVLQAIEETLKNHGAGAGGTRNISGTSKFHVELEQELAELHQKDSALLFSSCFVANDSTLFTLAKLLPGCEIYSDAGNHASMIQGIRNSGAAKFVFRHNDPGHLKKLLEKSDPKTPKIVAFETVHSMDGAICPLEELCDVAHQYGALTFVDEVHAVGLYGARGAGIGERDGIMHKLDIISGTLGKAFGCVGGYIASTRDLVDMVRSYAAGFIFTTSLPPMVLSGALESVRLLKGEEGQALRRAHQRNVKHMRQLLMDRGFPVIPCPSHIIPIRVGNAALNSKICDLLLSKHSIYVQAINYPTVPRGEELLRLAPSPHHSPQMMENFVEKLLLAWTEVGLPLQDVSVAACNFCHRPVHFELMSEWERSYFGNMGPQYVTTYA

ALAS/AONS = assay: continuous coupled spectrophotometric assay; assay type: biochemical, Mus musculus; Escherichia coli; settings: read-out: KmSCoA; ALAS site; co-substrate glycine; 30 °C
Procedure, shortened: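 ALAS/AONS chimera was expressed in E. coli DH5α and purified by 20–40% ammonium sulfate fractionation, Ultrogel ACA-44 gel filtration and Q-Sepharose (100–150 mM KCl gradient). Its concentration was taken on a 96 kD subunit basis. ALAS-site activity was read continuously by spectrophotometry at 30 °C, varying one substrate with the other held constant. Km came from Michaelis-Menten nonlinear regression.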

SEC = target: the molecule itself; assay: SEC

NCC(=O)CCC(=O)O [ALA, 5-aminolevulinate]
Kd [1]: 1460 ± 10 nM

CC(C)(COP(=O)(O)OP(=O)(O)OC[C@H]1O[C@@H](n2cnc3c(N)ncnc32)[C@H](O)[C@@H]1OP(=O)(O)O)[C@@H](O)C(=O)NCCC(=O)NCCSC(=O)CCC(=O)O [SCoA, succinyl-CoA]
Km (ALAS/AONS): 1.5 ± 0.2 µM

B1: ALAS/AONS chimera (single-chain chimera of murine erythroid 5-aminolevulinate synthase and E. coli 8-amino-7-oxononanoate synthase) (enzyme, murine | E. coli)
chain: QIHLKATKAGGDSPSWAKSHCPFMLSELQDRKSKIVQRAAPEVQEDVKTFKTDLLSTMDSTTRSHSFPSFQEPEQTEGAVPHLIQNNMTGSQAFGYDQFFRDKIMEKKQDHTYRVFKTVNRWANAYPFAQHFSEASMASKDVSVWCSNDYLGISRHPRVLQAIEETLKNHGAGAGGTRNISGTSKFHVELEQELAELHQKDSALLFSSCFVANDSTLFTLAKLLPGCEIYSDAGNHASMIQGIRNSGAAKFVFRHNDPGHLKKLLEKSDPKTPKIVAFETVHSMDGAICPLEELCDVAHQYGALTFVDEVHAVGLYGARGAGIGERDGIMHKLDIISGTLGKAFGCVGGYIASTRDLVDMVRSYAAGFIFTTSLPPMVLSGALESVRLLKGEEGQALRRAHQRNVKHMRQLLMDRGFPVIPCPSHIIPIRVGNAALNSKICDLLLSKHSIYVQAINYPTVPRGEELLRLAPSPHHSPQMMENFVEKLLLAWTEVGLPLQDVSVAACNFCHRPVHFELMSEWERSYFGNMGPQYVTTYAELMSWQEKINAALDARRAADALRRRYPVAQGAGRWLVADDRQYLNFSSNDYLGLSHHPQIIRAWQQGAEQFGIGSGGSGHVSGYSVVHQALEEELAEWLGYSRALLFISGFAANQAVIAAMMAKEDRIAADRLSHASLLEAASLSPSQLRRFAHNDVTHLARLLASPCPGQQMVVTEGVFSMDGDSAPLAEIQQVTQQHNGWLMVDDAHGTGVIGEQGRGSCWLQKVKPELLVVTFGKGFGVSGAAVLCSSTVADYLLQFARHLIYSTSMPPAQAQALRASLAVIRSDEGDARREKLAALITRFRAGVQDLPFTLADSCSAIQPLIVGDNSRALQLAEKLRQQGCWVTAIRPPTVPAGTARLRLTLTAAHEMQDIDRLLEVLHGNG
stoichiometry N (SEC): 2
